Source: ChEMBL document CHEMBL1133218, “N-[(R,R)-(E)-1-(4-chloro-benzyl)-3-(2-oxo-azepan-3-ylcarbamoyl)-allyl]-N-methyl-3,5-bis-trifluoromethyl-benzamide: an orally active neurokinin NK1/NK2 antagonist” (Bioorg Med Chem Lett, 2000)

Assays:
[1] = system: Cavia porcellus; test: In vivo inhibition against beta-Ala8-NKA-induced bronchoconstriction in guinea pig at 2 h; type: functional
[2] = system: Cavia porcellus; test: In vivo inhibition against Sar9SP-induced bronchoconstriction in guinea pigs at 1 mg/kg for 12 h; type: functional
[3] = target: T1, Substance-K receptor (Homo sapiens, UniProt P21452); test: In vitro inhibition of [125I]NKA binding to transfected Chinese hamster ovary cells (CHO cells) expressing recombinant human Tachykinin receptor 2; type: cell-based
T1 sequence (P21452 whole entry): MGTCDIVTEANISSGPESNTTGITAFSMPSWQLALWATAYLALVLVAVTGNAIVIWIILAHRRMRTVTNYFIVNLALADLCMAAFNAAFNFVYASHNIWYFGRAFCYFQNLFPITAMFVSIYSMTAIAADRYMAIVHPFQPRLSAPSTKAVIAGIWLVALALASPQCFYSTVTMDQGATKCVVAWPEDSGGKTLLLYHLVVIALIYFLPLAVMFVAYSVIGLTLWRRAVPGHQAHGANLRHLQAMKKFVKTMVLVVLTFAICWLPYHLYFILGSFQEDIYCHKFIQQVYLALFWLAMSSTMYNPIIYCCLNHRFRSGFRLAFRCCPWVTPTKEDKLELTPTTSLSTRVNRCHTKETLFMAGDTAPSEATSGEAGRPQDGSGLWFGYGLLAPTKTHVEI
In short: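 Binding of 0.05 nM [125I]-NKA (2200 Ci/mmol) to 3×10^5 hNK2-transfected CHO cells in 20 mM HEPES pH 7.4 with 2 mM MnSO4 and 6 mM MgCl2, across a range of drug concentrations. Incubated 20 min at room temperature. Nonspecific binding taken with 50 nM NKA. Rapid filtration, 4 washes in ice-cold Tricine, filter radioactivity by scintillation counting, triplicates.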

[4] = system: Cavia porcellus; test: In vivo inhibition against Sar9SP-induced bronchoconstriction in guinea pigs at 2 h; type: functional
[5] = system: Cavia porcellus; test: In vivo inhibition against beta-Ala8-NKA-induced bronchoconstriction in guinea pig at 4 h; type: functional
[6] = system: Cavia porcellus; test: In vivo inhibition against Sar9SP-induced bronchoconstriction in guinea pigs at 4 h; type: functional

Row | Structure (SMILES) | IC50 [3] [nM] | also measured
1 | CN(C(=O)c1cc(C(F)(F)F)cc(C(F)(F)F)c1)[C@@H](/C=C/C(=O)N[C@@H]1CCCCNC1=O)Cc1ccc(Cl)cc1 | 24 | ED50 [1]: 0.9 mg/kg; inhibition in vivo at 1 mg/kg [2]: 85%; ED50 [4]: 0.036 mg/kg; ED50 [5]: 0.73 mg/kg; ED50 [6]: 0.03 mg/kg
2 | CN(C(=O)c1cc(C(F)(F)F)cc(C(F)(F)F)c1)[C@H](/C=C/C(=O)N[C@@H]1CCCCNC1=O)Cc1ccc(Cl)cc1 | 123 | –
3 | CN(C(=O)c1cc(C(F)(F)F)cc(C(F)(F)F)c1)C(/C=C/C(=O)NC1CCCCNC1=O)Cc1ccc(Cl)cc1 (mixture of isomers) | 55 | –

The next lines start with results.

Row | IC50 [3] [nM] | Structure (SMILES) | also measured
4 | 300 | CN(C(=O)c1cc(C(F)(F)F)cc(C(F)(F)F)c1)[C@H](/C=C/C(=O)N[C@H]1CCCCNC1=O)Cc1ccc(Cl)cc1 | –
5 | 120 | CN(C(=O)c1cc(C(F)(F)F)cc(C(F)(F)F)c1)[C@@H](/C=C/C(=O)N[C@H]1CCCCNC1=O)Cc1ccc(Cl)cc1 (mixture of isomers) | –
